From ChEMBL document CHEMBL1124112, “Indoline analogues of idazoxan: potent alpha 2-antagonists and alpha 1-agonists” (J Med Chem, 1988)

Tests used:
[1] = molecular target: Adrenergic receptor alpha-2 (Rattus norvegicus) (UniProt P22086+P19328+P22909); test: Antagonist potency towards alpha-2 adrenergic receptor determined as the dose required to produce a two fold shift of the dose-response curve to UK-14304 on the twitch response of the vas deferens (in vitro);AG- agonist; assay type: functional, tissue-based; conditions: filed as agonist
[2] = molecular target: Adrenergic receptor alpha-1 (Rattus norvegicus) (UniProt P15823+P23944+P43140); test: Agonism at alpha-1 adrenergic receptor, determined as the dose required to produce a two fold shift of the cirazoline on diastolic blood pressure.; assay type: functional, tissue-based; conditions: Artery
[3] = molecular target: T1, Adrenergic receptor alpha-1 (Rattus norvegicus, UniProt P15823+P23944+P43140); test: Inhibition of saturable binding of [3H]prazosin to alpha-1 adrenergic receptor in rat cerebral cortical membranes.; assay type: cell membranes, Membrane
T1 sequence (P15823 whole entry): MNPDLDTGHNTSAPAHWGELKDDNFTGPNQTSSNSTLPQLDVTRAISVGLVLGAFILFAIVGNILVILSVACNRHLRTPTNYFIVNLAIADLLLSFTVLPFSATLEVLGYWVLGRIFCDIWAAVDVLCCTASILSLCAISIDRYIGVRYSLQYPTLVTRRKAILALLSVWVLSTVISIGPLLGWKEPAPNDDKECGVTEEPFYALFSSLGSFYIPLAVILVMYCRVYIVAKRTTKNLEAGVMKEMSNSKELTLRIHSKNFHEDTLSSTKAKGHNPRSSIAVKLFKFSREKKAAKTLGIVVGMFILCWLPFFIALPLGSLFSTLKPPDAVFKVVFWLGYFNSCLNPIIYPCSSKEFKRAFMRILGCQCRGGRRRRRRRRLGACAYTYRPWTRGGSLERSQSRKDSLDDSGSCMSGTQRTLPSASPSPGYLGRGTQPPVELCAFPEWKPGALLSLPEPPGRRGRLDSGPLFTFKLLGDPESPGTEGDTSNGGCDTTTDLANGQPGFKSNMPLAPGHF
T1 sequence (P23944 whole entry): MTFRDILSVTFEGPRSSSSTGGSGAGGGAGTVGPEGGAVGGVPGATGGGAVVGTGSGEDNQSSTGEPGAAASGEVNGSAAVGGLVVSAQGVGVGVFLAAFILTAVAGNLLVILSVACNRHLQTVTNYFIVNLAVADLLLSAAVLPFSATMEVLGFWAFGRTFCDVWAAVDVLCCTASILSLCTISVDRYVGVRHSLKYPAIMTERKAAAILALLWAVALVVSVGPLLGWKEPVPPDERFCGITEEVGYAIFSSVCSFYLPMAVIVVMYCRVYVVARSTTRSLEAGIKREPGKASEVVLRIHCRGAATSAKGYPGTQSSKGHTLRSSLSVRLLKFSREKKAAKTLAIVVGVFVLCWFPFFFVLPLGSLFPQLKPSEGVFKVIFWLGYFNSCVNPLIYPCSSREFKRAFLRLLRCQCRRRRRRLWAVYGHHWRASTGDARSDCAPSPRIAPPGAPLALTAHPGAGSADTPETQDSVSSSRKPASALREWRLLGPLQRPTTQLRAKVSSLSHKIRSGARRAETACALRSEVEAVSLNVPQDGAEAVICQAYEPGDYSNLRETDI
T1 sequence (P43140 whole entry): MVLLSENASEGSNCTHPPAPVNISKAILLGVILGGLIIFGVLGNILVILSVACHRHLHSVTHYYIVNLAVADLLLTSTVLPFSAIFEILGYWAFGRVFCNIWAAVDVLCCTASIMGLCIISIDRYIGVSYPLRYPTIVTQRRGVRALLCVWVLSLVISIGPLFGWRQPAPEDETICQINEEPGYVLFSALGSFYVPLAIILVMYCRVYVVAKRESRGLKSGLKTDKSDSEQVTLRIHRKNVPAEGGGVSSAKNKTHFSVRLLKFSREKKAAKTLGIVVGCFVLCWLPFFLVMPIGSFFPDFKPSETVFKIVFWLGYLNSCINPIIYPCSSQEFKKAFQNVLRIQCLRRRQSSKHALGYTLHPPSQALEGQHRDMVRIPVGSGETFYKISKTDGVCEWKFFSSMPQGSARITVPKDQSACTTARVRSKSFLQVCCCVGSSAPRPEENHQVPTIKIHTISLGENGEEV
In short: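 Rat cerebral cortical membranes were used as the α1 site source and labelled with [³H]prazosin. Compounds displaced saturable binding. Ki (nM) was defined as the concentration inhibiting saturable binding by 50%.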

Rattus norvegicus [4] = test: In vivo antagonist dose producing two fold shift of cirazoline in pithed rats. (postjunctional); assay type: functional
In short: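 Pithed rats, separate groups (n = 4-6). Cirazoline cumulative dose-response on diastolic blood pressure (postjunctional α1) was recorded with and without antagonist given iv. The antagonist dose (μg/kg, iv) giving a twofold rightward shift of the cirazoline curve was reported as DR2.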

Rattus norvegicus [5] = test: In vivo antagonist dose producing two fold shift of UK-14,304 in pithed rats. (prejunctional)
[6] = test system: Adrenergic receptor alpha-1 (Rattus norvegicus); test: […] towards alpha-1 adrenergic receptor determined as the dose required to produce a two fold shift of the cirazoline on diastolic blood pressure (in vitro); conditions: Artery
[7] = test system: Adrenergic receptor alpha-2 (Rattus norvegicus); test: Agonism at alpha-2 adrenergic receptor, determined as dose required to produce a two fold shift of the cumulative dose-response curve to UK-14304 on the twitch response in rat vas deferens.

SMILES: c1ccc(CN2c3ccccc3CC2C2=NCCN2)cc1 (configuration not stated)
- Prejunctional antagonist potency [1]: Agonist
- Postjunctional agonist potency [2]: 0
- Ki [3]: 17.5 nM
- DR2 (Rattus norvegicus [4]): 0.0543 mg/kg
- DR2 (Rattus norvegicus [5]): 0.0087 mg/kg
- Postjunctional antagonist potency [6]: 120
- Prejunctional agonist potency [7]: 0.02
